Data on six molecules can be found in ChEMBL document CHEMBL1123609, “Synthesis, conformational considerations, and estrogen receptor binding of diastereoisomers and enantiomers of 1-[4-[2-(dimethylamino)ethoxy]phenyl]-1,2-diphenylbutane (dihydrotamoxifen)” (1987).

Experiment [1] relates to MCF7. Kind of experiment: Effect on the MCF-7 cell proliferation at 10e-8 M. The experiment is classed as functional, Homo sapiens. In a few lines: (§1)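 MCF-7 cells seeded at 5000 cells/mL; compounds added after 24 h, final 10^-8, 10^-7 and 10^-6 M, alone or with 10^-8 M estradiol. After 5 days of culture, monolayer fixed in 90% ethanol and stained with hematoxylin; absorbance read at 540 nm as a measure of cell number. Mean of four separate cultures, expressed as percentage of control.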

The test system of experiment [2] is MCF7. Description: Effect on the MCF-7 cell proliferation at 10e-7 M. The experiment is classed as functional, Homo sapiens. In outline:
as §1

For experiment [3], the system named is MCF7. Kind of experiment: Effect on the MCF-7 cell growth at 10e-6 M. The experiment is classed as functional, Homo sapiens. In a few lines:
as §1

The target in experiment [4] is Estrogen receptor (Homo sapiens) (UniProt Q92731+P03372). Kind of experiment: Relative binding affinity for estrogen receptor of MCF-7 cells. The class given is cell-based. The following applies: MCF7. In a few lines:
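Whole MCF-7 cells incubated 50 min at 37 °C with 10^-9 M [3H]estradiol, without or with test compound or unlabeled estradiol reference (10^-10 to 10^-6 M). Bound material extracted with EtOH and receptor-bound [3H]estradiol measured. RBA calculated as in the calf uterine cytosol competition assay.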

As to `CC/C(=C(/c1ccccc1)c1ccc(O)cc1)c1ccccc1.C[C@]12CC[C@@H]3c4ccc(O)cc4CC[C@H]3[C@@H]1CC[C@H]2O`, the Activity in the experiment on MCF7 [1] was 0.696; in the experiment with MCF7 [2], 0.607; in the experiment on MCF7 [3], 0.41.

In the case of `CC/C(=C(\c1ccccc1)c1ccc(O)cc1)c1ccccc1`, the results for the Activity in the experiment with MCF7 [1], in the experiment on MCF7 [2] and in the experiment on MCF7 [3] were 0.121, 0.12 and 0.131, respectively.

For `CC/C(=C(\c1ccccc1)c1ccc(O)cc1)c1ccccc1.C[C@]12CC[C@@H]3c4ccc(O)cc4CC[C@H]3[C@@H]1CC[C@@H]2O`, the Activity with MCF7 [1] was 0.229; with MCF7 [2], 0.138; with MCF7 [3], 0.108.

`CC[C@@H](c1ccccc1)[C@H](c1ccccc1)c1ccc(OCCN(C)C)cc1` showed a Relative binding affinity in experiment [4] of 0.02.

In experiment [4], `CC[C@H](c1ccccc1)[C@@H](c1ccccc1)c1ccc(OCCN(C)C)cc1` had a Relative binding affinity of 0.04.

With `CC/C(=C(/c1ccccc1)c1ccc(O)cc1)c1ccccc1`, the Activity in the experiment on MCF7 [1] came to 0.557; with MCF7 [2], 0.486; in the experiment with MCF7 [3], 0.428.
